# Measured values of several laboratories.
# Compare with care: the assays were run in different laboratories.
# Cell line: A549
# Read-out: cell growth or viability
SMILES,test,conditions,IC50
CCC(=O)Nc1cc(Nc2nc(N3CCc4sccc4C3)c3cccnc3n2)c(OC)cc1N1CCOCC1,MTT,,> 50 µM
CNC(=O)c1cc(Oc2ccc(NC(=O)Nc3ccc(Cl)c(C(F)(F)F)c3)cc2)ccn1,MTT,24 h,> 40 µM
O=C(/C=C/C=C/c1ccc2c(c1)OCO2)N1CCCCC1,SRB,,280 µM
O=c1[nH]cc(S(=O)(=O)Nc2cccc(-c3nnc(-c4cccc(Cl)c4)o3)c2)c(=O)[nH]1,MTT,24 h,0.78 µM
COC1=C2C[C@@H](C)C[C@H](OC)[C@H](O)[C@@H](C)/C=C(\C)[C@H](OC(N)=O)[C@@H](OC)/C=C\C=C(/C)C(=O)NC(=CC1=O)C2=O,SRB,72 h,0.3 µM
C=C(Cl)C(=O)Nc1cc(Nc2nc(Nc3cnn(C)c3)c3sccc3n2)c(OC)cc1N(C)CCN(C)C,MTT,,0.441 µM
Oc1ncnc2cc(Nc3nc(-c4ccc(Cl)cc4)cs3)ccc12,MTT,,20.8 µM
O=C(NC(=S)NCCNC(=S)NC(=O)c1ccc2ccccc2c1)c1ccc2ccccc2c1,,48 h,2.73 µM
COc1ccccc1OCCN1CCOC(COc2cccc3[nH]c4ccccc4c23)C1 (stereo not shown),CCK-8,72 h,> 100 µM
CN1CCN(CCCn2cccc2/C=N/NC(=O)Nc2cc3c(Nc4ccc(F)c(Cl)c4)ncnc3cc2O[C@H]2CCOC2)CC1,MTT,72 h,4.06 µM
COc1c(C)cnc(COc2ccc(NC(=O)Nc3ccc(Cl)c(C(F)(F)F)c3)cc2)c1C,MTT,72 h,6.63 µM
Cn1c(=O)c2c(ncn2Cc2nnc(SCC(=O)Nc3ccccc3)n2-c2ccccc2)n(C)c1=O,MTT,,143 µM
O=C1Nc2ccccc2/C1=N/NC(=O)c1cc2ccccc2[nH]1,,,13 µM
CC1=C(O)C(=O)C=C2C1=CC=C1[C@@]2(C)CC[C@@]2(C)[C@@H]3C[C@](C)(C(=O)OCCCn4ccc5ccccc54)CC[C@]3(C)CC[C@]12C,MTT,48 h,> 100 µM
COc1ccccc1CCCNCC(O)COc1cccc2[nH]c3ccccc3c12 (stereo not shown),CCK-8,72 h,11.8 µM
Cc1cc(=O)[nH]n1C(=O)c1ccc(-n2c(C)ccc2C)cc1,MTT,72 h,208 µM
COc1ccnc(COc2ccc(NC(=O)Nc3cccc(C(F)(F)F)c3)cc2)c1OC,MTT,72 h,6.65 µM
C=CC(=O)Nc1cc(Nc2nc(Nc3cnn(C)c3)c3sccc3n2)c(OC)cc1N(C)CCN(C)C,MTT,,> 50 µM
COc1ccc(-c2nn(-c3ccc(S(C)(=O)=O)cc3)cc2C=N/N=c2\[nH]c(-c3ccc([N+](=O)[O-])cc3)cs2)cc1,MTT,48 h,4.03 µM
O=C(N/N=C/c1cccn1CCCN1CCOCC1)Nc1cc2c(Nc3ccc(F)c(Cl)c3)ncnc2cc1O[C@H]1CCOC1,MTT,72 h,5.62 µM
O=c1[nH]cc(F)c(=O)[nH]1,MTT,48 h,37.2 µM
O=C(CN1C(=O)/C(=C/c2cccc(Br)c2)SC1=S)Nc1ccccc1,MTT,,25.5 µM
